Data published in ChEMBL document CHEMBL1142981, “Identification and synthesis of a novel selective partial PPARdelta agonist with full efficacy on lipid metabolism in vitro and in vivo” (J Med Chem, 2007).
Blank lines part the entries; values can stand above or below the compound they belong to.

Columns and labels:
[1] = Half life in Sprague-Dawley rat at 0.45 mg/kg, po; type: ADME, organism-based; parameters: dose 0.45 mg/kg, route oral; details: in vivo
In short: (§1)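 Male SD rats, single oral dose in 5% ethanol/10% HPCD/phosphate buffer pH 7.5-8.0, n = 8. One animal was killed at each of 5, 15, 30, 60, 90, 120, 240 and 360 min. EDTA plasma was analysed by turbulent-flow LC-MS/MS. Cmax, half-life and oral bioavailability were taken from the plasma curves, with bioavailability using a parallel i.v. arm.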

[2] = target: T1, Peroxisome proliferator-activated receptor alpha (Homo sapiens) (UniProt Q07869); experiment: Activity at human liver PPAR alpha expressed in HEK293 cells by GAL4 transactivation assay relative to NNC61-4655; type: cell-based
T1 sequence (whole entry): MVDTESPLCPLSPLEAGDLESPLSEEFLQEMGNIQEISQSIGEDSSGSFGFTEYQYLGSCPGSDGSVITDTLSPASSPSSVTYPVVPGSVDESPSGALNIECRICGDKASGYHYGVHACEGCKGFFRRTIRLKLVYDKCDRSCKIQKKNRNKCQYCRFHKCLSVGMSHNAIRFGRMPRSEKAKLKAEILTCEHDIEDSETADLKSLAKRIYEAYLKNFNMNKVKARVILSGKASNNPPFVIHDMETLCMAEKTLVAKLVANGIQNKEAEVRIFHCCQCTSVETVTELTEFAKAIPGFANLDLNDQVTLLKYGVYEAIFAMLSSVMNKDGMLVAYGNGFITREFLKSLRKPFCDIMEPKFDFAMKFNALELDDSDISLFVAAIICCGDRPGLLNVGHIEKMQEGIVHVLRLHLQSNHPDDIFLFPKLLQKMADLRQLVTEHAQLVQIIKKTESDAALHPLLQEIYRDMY

[3] = Plasma Cmax in Sprague-Dawley rat at 0.45 mg/kg, po; type: ADME, organism-based; parameters: dose 0.45 mg/kg, route oral; in short: as §1
[4] = target: T2, Peroxisome proliferator-activated receptor delta (Homo sapiens, UniProt Q03181)
T2 sequence (Q03181 whole entry): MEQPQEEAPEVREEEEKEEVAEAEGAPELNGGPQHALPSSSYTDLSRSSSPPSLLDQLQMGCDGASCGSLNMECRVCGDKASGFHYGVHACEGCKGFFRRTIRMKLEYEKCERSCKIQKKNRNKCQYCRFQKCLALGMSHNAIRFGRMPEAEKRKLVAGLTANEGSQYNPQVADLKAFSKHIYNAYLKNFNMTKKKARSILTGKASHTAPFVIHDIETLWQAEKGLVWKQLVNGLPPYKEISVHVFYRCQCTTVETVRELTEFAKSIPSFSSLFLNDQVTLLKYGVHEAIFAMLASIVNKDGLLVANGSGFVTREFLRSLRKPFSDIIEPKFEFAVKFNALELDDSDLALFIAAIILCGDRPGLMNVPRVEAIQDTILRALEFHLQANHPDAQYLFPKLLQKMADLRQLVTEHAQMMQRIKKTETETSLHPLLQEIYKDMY

L6 [5] = experiment: Effect on fatty acid oxidation in rat L6 cells; type: functional, cell-based
In short: (§2)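 Rat L6 myoblasts differentiated 5 days in 2% serum, then treated 42 h with compound (refreshed at 24 h), followed by 6 h with 0.4 mM palmitate containing [9,10-3H]-palmitic acid on 2% fatty-acid-free BSA. Stopped with 10% TCA; released 3H-H2O collected by overnight equilibration at 50 °C and counted.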

[6] = Clearance in Sprague-Dawley rat at 0.20 mg/kg, iv; type: ADME, organism-based; parameters: dose 0.2 mg/kg, route intravenous; details: in vivo, 0.2 mg/kg
In short: (§3)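 Male SD rats dosed once i.v. or p.o. (n = 8 per route), vehicle 5% ethanol, 10% HPCD, phosphate buffer pH 7.5-8.0. One animal sacrificed at each of 5, 15, 30, 60, 90, 120, 240 and 360 min; EDTA plasma analysed by high turbulence LC-MS/MS. Each data point represents one animal.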

L6 [7] = experiment: Effect on increase in fatty acid oxidation in rat L6 cells relative to GW-501516; type: functional; parameters: concentration or dose not given beside the values; in short: as §2
[8] = Volume of distribution in Sprague-Dawley rat at 0.20 mg/kg, iv; type: ADME, organism-based; parameters: dose 0.2 mg/kg, route intravenous; details: in vivo, 0.2 mg/kg, read-out: Vss
In short: (§4)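 Male SD rats received a single p.o. or i.v. dose (n = 8 per route) in 5% ethanol, 10% HPCD and phosphate buffer, pH 7.5-8.0. At 5, 15, 30, 60, 90, 120, 240 and 360 min one rat was sacrificed per time point. EDTA plasma was assayed by high turbulence LC-MS/MS. Cmax and bioavailability were taken from oral dosing; volume of distribution is at steady state.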

[9] = Oral bioavailability in Sprague-Dawley rat at 2.29 mg/kg; type: ADME, organism-based; details: in vivo; in short: as §4
[10] = target: T3, Peroxisome proliferator-activated receptor gamma (Homo sapiens, UniProt P37231); type: cell-based, HEK293
T3 sequence (P37231 whole entry): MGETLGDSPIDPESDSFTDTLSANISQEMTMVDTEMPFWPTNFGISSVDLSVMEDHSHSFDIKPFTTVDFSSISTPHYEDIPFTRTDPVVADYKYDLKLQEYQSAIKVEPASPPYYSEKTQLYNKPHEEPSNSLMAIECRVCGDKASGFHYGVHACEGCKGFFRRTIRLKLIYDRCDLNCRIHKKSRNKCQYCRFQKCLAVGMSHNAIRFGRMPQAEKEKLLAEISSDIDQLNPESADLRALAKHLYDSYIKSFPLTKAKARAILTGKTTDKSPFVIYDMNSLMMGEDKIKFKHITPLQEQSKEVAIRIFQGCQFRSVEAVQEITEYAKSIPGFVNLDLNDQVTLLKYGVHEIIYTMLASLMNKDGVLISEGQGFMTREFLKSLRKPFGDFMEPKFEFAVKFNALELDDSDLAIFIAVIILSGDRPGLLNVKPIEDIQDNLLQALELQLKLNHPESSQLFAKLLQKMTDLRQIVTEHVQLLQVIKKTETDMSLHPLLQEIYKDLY

[11] = Plasma Cmax in Sprague-Dawley rat at 2.29 mg/kg, po; type: ADME, organism-based; parameters: dose 2.29 mg/kg, route oral; in short: as §4
[12] = target: T4, Peroxisome proliferator-activated receptor alpha (Homo sapiens, UniProt Q07869); experiment: Activity at human liver PPAR alpha expressed in HEK293 cells by PPAR-GAL4 transactivation assay; type: cell-based
T4 sequence (Q07869 whole entry): T1 sequence (whole entry)

[13] = Volume of distribution in Sprague-Dawley rat at 1.08 mg/kg, iv; type: ADME, organism-based; parameters: dose 1.08 mg/kg, route intravenous; details: in vivo, read-out: Vss; in short: as §4
[14] = Clearance in Sprague-Dawley rat at 1.08 mg/kg, iv; type: ADME, organism-based; parameters: dose 1.08 mg/kg, route intravenous; details: in vivo; in short: as §3
[15] = Half life in Sprague-Dawley rat at 2.29 mg/kg, po; type: ADME, organism-based; parameters: dose 2.29 mg/kg, route oral; details: in vivo; in short: as §3
Mus musculus [16] = experiment: Decrease in insulin level in human ApoB100/CETP transgenic mouse at 6 mg/kg, po after 6 weeks by ELISA relative to control; type: functional; parameters: scale not given: the % may be the effect or the level left
Mus musculus [17] = experiment: Decrease in total ketone bodies level in human ApoB100/CETP transgenic mouse at 6 mg/kg, po after 6 weeks relative to control; type: functional; parameters: scale not given: the % may be the effect or the level left
[18] = target: T5, Peroxisome proliferator-activated receptor delta (Mus musculus) (UniProt P35396); experiment: Agonist activity at mouse PPAR delta expressed in HEK293 cells by PPAR-GAL4 transactivation assay; type: functional, cell-based
T5 sequence (whole entry): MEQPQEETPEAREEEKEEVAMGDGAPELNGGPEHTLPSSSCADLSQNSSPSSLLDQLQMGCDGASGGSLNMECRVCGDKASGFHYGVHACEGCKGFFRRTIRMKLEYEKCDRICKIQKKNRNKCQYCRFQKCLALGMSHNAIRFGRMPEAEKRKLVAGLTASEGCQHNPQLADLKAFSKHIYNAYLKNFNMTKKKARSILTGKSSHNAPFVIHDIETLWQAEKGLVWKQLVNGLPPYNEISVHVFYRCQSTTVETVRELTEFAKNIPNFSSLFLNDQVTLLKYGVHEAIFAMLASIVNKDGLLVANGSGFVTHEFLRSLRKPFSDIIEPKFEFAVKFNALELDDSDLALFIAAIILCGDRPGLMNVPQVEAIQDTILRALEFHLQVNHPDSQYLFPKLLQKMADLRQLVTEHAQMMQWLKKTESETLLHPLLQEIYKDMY

L6 [19] = experiment: Effect on increase in fatty acid oxidation in rat L6 cells relative to basal; type: functional; in short: as §2
Mus musculus [20] = experiment: Decrease in glucose level in human ApoB100/CETP transgenic mouse at 6 mg/kg, po after 6 weeks relative to control; type: functional; parameters: scale not given: the % may be the effect or the level left
[21] = Plasma Cmax in Sprague-Dawley rat at 2.13 mg/kg, po; type: ADME, organism-based; parameters: dose 2.13 mg/kg, route oral; in short: as §4
[22] = Half life in Sprague-Dawley rat at 2.13 mg/kg, po; type: ADME, organism-based; parameters: dose 2.13 mg/kg, route oral; details: in vivo; in short: as §3
[23] = Clearance in Sprague-Dawley rat at 1.09 mg/kg, iv; type: ADME, organism-based; parameters: dose 1.09 mg/kg, route intravenous; details: in vivo; in short: as §3
Mus musculus [24] = experiment: Increase in HDL level in human ApoB100/CETP transgenic mouse at 6 mg/kg, po after 6 weeks relative to control; type: functional
Mus musculus [25] = experiment: Decrease in HbA1c level in human ApoB100/CETP transgenic mouse at 6 mg/kg, po after 6 weeks relative to control; type: functional; parameters: scale not given: the % may be the effect or the level left
Mus musculus [26] = experiment: Decrease in total cholesterol level in human ApoB100/CETP transgenic mouse at 6 mg/kg, po after 6 weeks relative to control; type: functional; parameters: scale not given: the % may be the effect or the level left
Mus musculus [27] = experiment: Decrease in LDL level in human ApoB100/CETP transgenic mouse at 6 mg/kg, po after 6 weeks relative to control; type: functional; parameters: scale not given: the % may be the effect or the level left
[28] = Oral bioavailability in Sprague-Dawley rat at 2.13 mg/kg; type: ADME, organism-based; details: in vivo; in short: as §4
Mus musculus [29] = experiment: Decrease in triglycerides level in human ApoB100/CETP transgenic mouse at 6 mg/kg, po after 6 weeks relative to control; type: functional; parameters: scale not given: the % may be the effect or the level left
[30] = Volume of distribution in Sprague-Dawley rat at 1.09 mg/kg, iv; type: ADME, organism-based; parameters: dose 1.09 mg/kg, route intravenous; details: in vivo, read-out: Vss; in short: as §4

half-life [1]: 15.9 h
Efficacy [2]: < 10%
Cmax [3]: 51 ng/mL
EC50 [4]: 5900 nM
clearance [6]: 27 mL/min/kg
Vd [8]: 5.3 L/kg
Compound: O=C(O)CCc1cccc(OCC=C(c2ccc(Br)cc2)c2ccc(Br)cc2)c1
EC50 (L6 [5]): 615 nM
Activity (L6 [7]): 59%

Compound: CCO[C@@H](Cc1ccc(OCC=C(c2ccc(Br)cc2)c2ccc(Br)cc2)cc1)C(=O)O
bioavailability [9]: 78%
Efficacy [2]: 93%
EC50 [4]: 540 nM
EC50 [10]: 590 nM
Cmax [11]: 554 ng/mL
EC50 [12]: 390 nM
Vd [13]: 2.3 L/kg
clearance [14]: 21.4 mL/min/kg
half-life [15]: 1.42 h

Efficacy [2]: 68%
Activity [18]: 269%
Cmax [21]: 454 ng/mL
half-life [22]: 10.2 h
clearance [23]: 7 mL/min/kg
bioavailability [28]: 136%
Vd [30]: 1 L/kg
Compound: Cc1cc(SCc2sc(-c3ccc(C(F)(F)F)cc3)nc2C)ccc1OCC(=O)O [GW501516]
Activity (Mus musculus [16]): 41%
Activity (Mus musculus [17]): 49%
Activity (L6 [19]): 120%
EC50 (L6 [5]): 6 nM
Activity (Mus musculus [20]): 4%
Activity (Mus musculus [24]): 4%
Activity (Mus musculus [25]): 13%
Activity (Mus musculus [26]): 15%
Activity (Mus musculus [27]): 19%
Activity (Mus musculus [29]): 14%
